Rtt109 Vps75: C. albicans Rtt109 histone acetyltransferase inhibition; Q5AAJ8; 0.16% of 330,000 active; inhibition, % at 34.9 µM; AID 540336; purified Rtt109/Vps75, ThioGlo CoA-SH fluorescence, 4 h;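 active means inhibition of at least 50% in every replicate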
Target sequence (Q5AAJ8 whole entry, looked up): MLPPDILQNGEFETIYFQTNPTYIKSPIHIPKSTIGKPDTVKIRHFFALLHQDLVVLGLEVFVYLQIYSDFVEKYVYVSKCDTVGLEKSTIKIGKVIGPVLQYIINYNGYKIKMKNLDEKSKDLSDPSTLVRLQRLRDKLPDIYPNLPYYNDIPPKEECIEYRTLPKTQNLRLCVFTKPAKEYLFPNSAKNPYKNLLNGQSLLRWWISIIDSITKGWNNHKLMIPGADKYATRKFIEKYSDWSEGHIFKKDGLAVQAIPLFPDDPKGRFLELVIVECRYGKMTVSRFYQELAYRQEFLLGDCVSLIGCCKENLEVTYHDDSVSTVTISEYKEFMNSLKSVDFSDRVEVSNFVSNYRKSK
CDK5 inh: inhibitors of human CDK5/p35 kinase. Recombinant CDK5/p35, ADP-Glo luminescence, 60 min. 0.01% of 330,000 active. Q00535+Q15078. inhibition, % at 10 µM. AID 488839;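 active means highest replicate inhibition of at least 50% and at least 75% of replicates reaching 50%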;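 further: plate controls were DMSO neutral control for no effect and GW8510 at 10 µM for full effect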
CAL PDZ FP-1: inhibitors of human CAL PDZ peptide binding; purified CAL PDZ, TMR-peptide fluorescence polarization, 1 h; inhibition, % at 24.9 µM; 0.92% of 300,000 active; AID 602252;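 active means mean inhibition of at least 30% with at least half of replicates also reaching 30%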;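 further: 0% = DMSO neutral control and 100% = excess unlabeled competitor peptide PRC23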
CAL PDZ FP-2: blocks peptide binding to human CAL PDZ domain | Q9HD26 | purified CAL PDZ, TMR-peptide fluorescence polarization, 1 h | 0.02% of 330,000 active | AID 504414 | inhibition, % at 20 µM;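 active means highest replicate inhibition of at least 40%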;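 further: plate controls were DMSO neutral control wells for no effect and unlabeled competitor peptide control wells for full effect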
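material = purified tagged CAL PDZ domain construct (CerCALP) | compound dosing = 20 µM, one dose | times = 1 h at RT | measured by = fluorescence polarization from S- and P-plane intensities, G-factor corrected | read-out = inhibition from polarization loss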
dFosB activator: mouse delta FosB homodimer activation. P13346. purified delta FosB, TAMRA-CDK5 oligo fluorescence polarization; percent of positive-control signal above neutral wells. activation, % at 25 µM. 0.99% of 340,000 active;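 active means mean activation above about 17%, with every replicate also reaching it, limit read from the data, passing the limit was not always enough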
Dyrk1A ADPGlo: inhibitors of rat Dyrk1A kinase; 0.43% of 310,000 active; AID 504441; Q63470; inhibition, % at 12.5 µM; ADP-Glo luminescence, NFATc1 peptide; in the data active means inhibition above about 50%;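 further: plate controls were vehicle with enzyme for no effect and no enzyme for full effect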
The depositor's hits bear a star; x = no result shown; + = active, no number. An excerpt weighted towards active compounds, which were near 2.2% of everything screened.

SMILES	Rtt109 Vps75	CDK5 inh	CAL PDZ FP-1	CAL PDZ FP-2	dFosB activator	Dyrk1A ADPGlo
O=C(N/N=C/c1cccc(F)c1)NC1CCCCC1	-3.3	-1.5	0.7	-1.2	-5.6	8.3
COc1ccc(NC(=O)n2ncc3c(C)cccc32)cc1OC	1.4	2.0	0.8	0.4	-3.1	13.4
CCOC(=O)CC(=O)CSc1nc(C)cc(C)c1C#N	-6.4	x	38.9*	-1.9	-5.9	8.9
CCOC(=O)C1CCN(c2ccc([N+](=O)[O-])c(C(C)=O)c2)CC1	115.5*	-1.1	1.0	0.1	-9.3	-5.1
CCCC(C(=O)NCc1ccco1)N(Cc1ccco1)C(=O)CNS(=O)(=O)c1ccccc1 (stereo not given)	2.8	1.8	-2.6	-2.5	2.5	-5.6
COc1cccc(NC(=O)Cn2c(=O)n(CCCC(=O)NCc3ccco3)c(=O)c3ccccc32)c1	4.4	-0.1	-1.6	-1.9	-10.1	x
CCc1nnc(NC(=O)CSc2nnc(C3CCCCC3)n2-c2cccc(Cl)c2)s1	59.2*	-0.8	-3.2	-3.2	-13.5	-1.3
O=C(CCn1c(=S)[nH]c2cc3c(cc2c1=O)OCO3)NCc1ccccc1Cl	0.2	-3.9	-1.9	-2.0	34.6*	-6.9
O=c1[nH]c2ccccc2c2nc(-c3cccc(S(=O)(=O)N4CCCC4)c3)nn12	-5.6	-0.6	-4.3	-5.8	52.8*	-4.1
c1ccc(N2CCN(c3nc(NCc4ccco4)c4ccccc4n3)CC2)cc1	11.2	-0.3	x	0.3	45.5*	-11.2
Cc1ccc(S(=O)(=O)NCCC(=O)NC(C)c2ccccc2)cc1 (stereo not given)	-1.2	0.4	0.3	-2.3	-7.2	0.6
COc1ccc(N2C(=O)c3ccccc3C(C)(C)C2=O)cc1	-8.2	0.5	-2.0	-1.7	-0.3	-2.2
Cc1ccc(S(=O)(=O)Nc2ccccc2N2CCOCC2)cc1	-6.7	-0.1	-2.8	-0.4	-12.4	-6.6
O=C(N/N=C1/CC2C=CCC12)c1cccs1 (stereo not given)	-3.9	0.7	42.0*	-1.1	4.1	x
N#CCCN(Cc1ccccc1)S(=O)(=O)c1cccs1	6.4	0.0	61.5*	x	-3.5	5.1
O=C1CSC(c2cccc([N+](=O)[O-])c2)N1Cc1ccccc1 (stereo not given)	-2.7	-3.9	-3.3	-0.8	2.0	x
COc1ccc(CC(=O)Nc2ccc(C(=O)Nc3ccccc3C(=O)O)cc2)cc1OC	-2.4	0.1	-2.1	-9.0	-12.7	19.2
CC(C)(C)NC(=O)CSc1nc(-c2ccc(F)cc2)cs1	8.0	1.5	0.9	-2.4	-4.5	6.9
COc1ccccc1CNC(=O)C(C)c1ccc([N+](=O)[O-])cc1 (stereo not given)	-2.8	-0.4	-1.7	-2.4	4.2	-0.4
CSc1cccc(NC(=O)CC2Oc3ccccc3NC2=O)c1 (stereo not given)	x	0.5	-7.3	0.2	36.8*	-3.5
Cc1cccc(N2CCc3c2nc2ccc(Br)cc2c3N)c1	2.5	0.1	1.0	0.4	33.4*	0.5
O=C(/C=C/c1ccccc1)N1CCN(c2c(Cl)cccc2[N+](=O)[O-])CC1	-1.2	-0.4	-1.7	-3.4	-11.4	x
CCCOc1ccc(C(=O)O)cc1	-1.4	-2.6	76.5*	1.0	2.9	-3.2
CC(=O)N1CCN(C(=S)c2ccc(Cl)cc2)CC1	-6.2	-1.6	42.8*	-0.2	8.8	5.6
CCCOc1ccc(-c2nnn(CC(=O)N3CCCCC3)n2)cc1	1.7	-5.7	-4.8	2.4	-8.2	-6.0
SMILES	Rtt109 Vps75	CDK5 inh	CAL PDZ FP-1	CAL PDZ FP-2	dFosB activator	Dyrk1A ADPGlo
Cc1cc(O)c(Sc2ccc(Cl)cc2)c(=O)[nH]1	-24.6	-1.2	54.8*	0.5	0.9	-4.2
COc1ccc(NC(=O)CCNS(=O)(=O)c2ccc3c(c2)c(=O)n(C)c(=O)n3C)c(OC)c1	-6.7	2.4	-2.2	-0.2	0.5	-5.6
CN(Cc1ccccc1)C(=O)COC(=O)c1ccc(=O)n(Cc2ccccc2)n1	-6.7	-3.6	-2.1	-2.7	-13.6	-5.1
COc1ccc(-c2nnc3ccc(SCC(=O)N4CCN(c5ccccc5)CC4)nn23)cc1	2.4	0.8	2.2	3.8	-4.5	6.1
O=C(Nc1ccc(O)c(-c2nc3ccccc3s2)c1)c1cc(=O)c2ccccc2o1	56.0*	0.6	1.9	-2.5	-0.1	-10.0
CCC(C)(C(=O)NC1CCCCC1)N(C(=O)c1ccccn1)c1ccccc1 (stereo not given)	8.2	-1.5	x	0.5	-8.7	0.0
Cc1ccc2cc3c(N)c4c(C)ccc(C)c4nc3nc2c1	1.2	-0.3	-1.8	-2.1	29.0*	-2.8
CC(C)(C)OC(=O)C[C@H]1C/C=C\C[C@@H](CC(=O)NCCO)C(=O)NCCOC1=O	-5.1	0.0	0.6	-0.9	0.6	-1.4
CCC/C(O)=C1\C(=O)CC(C)(C)CC1=Nc1ccc(OC)cc1OC	-5.4	-0.8	60.1*	0.1	-0.9	-6.4
COc1cccc(C(=O)COC(=O)c2ccc(NC(C)=O)cc2)c1	0.2	-1.4	52.7*	-0.6	-1.2	-1.7
COc1cc2c(cc1OC)C(c1cc(Br)ccc1O)N(C(C)=O)CC2 (stereo not given)	8.4	-0.9	-4.2	0.2	-8.7	-15.0
OCCC1CN(CC#Cc2ccccc2)CCN1C1CCCC1 (stereo not given)	-14.5	0.2	90.7*	-1.8	-4.7	-6.8
COc1ccccc1CNCc1cccc(Oc2ccccc2)c1	5.4	0.2	-7.4	0.1	-11.3	x
Cc1ccccc1NNC(=O)C(=O)NNc1ccccc1C	-17.2	1.6	32.8*	-0.8	1.7	0.6
COc1ccc(/C=C2\SC(=O)N(CC(=O)Nc3ccccc3O)C2=O)cc1OC	0.3	0.9	-9.8	-1.4	2.9	-2.4
CSc1ncccc1C(=O)OCC(=O)Nc1ccc(C)c(S(=O)(=O)N2CCOCC2)c1	-1.7	-0.4	-6.2	-0.4	-4.9	x
Cc1cc(C)c(-c2cc(NC(=O)COC(=O)c3ccc(C#N)cc3)n(-c3ccccc3)n2)cc1C	-5.1	-0.6	-0.1	-0.6	-21.6	-5.5
CCOC(=O)c1c(NC(=O)COC(=O)c2cnccn2)sc(C(=O)NC)c1C	-6.8	0.1	-2.8	-0.3	39.1*	x
Cc1ccccc1SCC(=O)NCC(c1ccc(F)cc1)N1CCOCC1 (stereo not given)	-9.5	-2.2	53.4*	-0.6	-0.8	2.7
O=C(Nc1cccc(C(F)(F)F)c1)Oc1ccc(Cl)c2cccnc12	-12.8	0.6	35.2*	-1.4	1.0	2.7
C#CCOCCOCCOCCNc1nc(N2CCN(C(=O)[C@H](CCCCN)n3cc([C@@H](N)C(C)CC)nn3)CC2)nc(N2CCN(C(=O)[C@H](Cc3cc4ccccc4[nH]3)n3cc([C@@H](N)C(C)CC)nn3)CC2)n1 (stereo not given in full)	2.1	6.6	-2.1	0.1	63.4*	x
